Experimental data taken from ChEMBL document CHEMBL3297707, “Dual protonophore-chitinase inhibitors dramatically affect O. volvulus molting” (J Med Chem, 2014).
Active and inactive are the calls of the source. The rule behind the calls is not given here.

Experiments:
Chitinase [1] = molecular target: T1, Chitinase (Onchocerca volvulus, UniProt Q25615); assay: Inhibition of Onchocerca volvulus L3 larvae chitinase using 20 uM 4-methylumbelliferyl-N,N',N''-beta-chitotrioside as substrate after 10 mins by microplate reader analysis
T1 sequence (Q25615 whole entry): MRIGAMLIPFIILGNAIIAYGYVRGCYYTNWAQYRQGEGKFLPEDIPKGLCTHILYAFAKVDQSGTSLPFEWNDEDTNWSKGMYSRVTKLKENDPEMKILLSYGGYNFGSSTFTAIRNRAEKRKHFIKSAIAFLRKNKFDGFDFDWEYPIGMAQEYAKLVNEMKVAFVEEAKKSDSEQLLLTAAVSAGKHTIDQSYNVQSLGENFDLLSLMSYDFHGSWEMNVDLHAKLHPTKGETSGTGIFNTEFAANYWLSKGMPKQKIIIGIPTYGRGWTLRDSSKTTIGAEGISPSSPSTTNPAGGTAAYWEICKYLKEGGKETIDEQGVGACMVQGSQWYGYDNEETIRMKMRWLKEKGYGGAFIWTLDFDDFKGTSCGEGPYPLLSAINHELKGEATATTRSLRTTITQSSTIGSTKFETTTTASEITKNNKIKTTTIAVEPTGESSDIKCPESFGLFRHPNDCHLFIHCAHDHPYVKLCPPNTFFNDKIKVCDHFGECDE

HEK-293T [2] = assay: Protonophoric activity in human HEK293T/17 cells assessed as mitochondrial membrane depolarization at 50 uM for 30 mins by TMRE dye based fluorescence spectrometry; format: functional, cell-based
Method in brief: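 HEK 293T/17 cells suspended at 1–2 × 10^6/mL in 10% FBS DMEM, given 50 μM compound or DMSO for 30 min at 37 °C, then stained with TMRE (~450 nM final) for 30 min in the dark at 37 °C. After washes in 0.2% BSA/PBS, fluorescence read on a plate reader (ex 549, em 575 nm). Mean ± sd, n = 3.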

HEK-293T [3] = assay: Protonophoric activity in human HEK293T/17 cells assessed as mitochondrial membrane depolarization at 50 uM for 30 mins by TMRE dye based flow cytometry; format: functional, cell-based
Method in brief: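 Trypsinized HEK 293T/17 cells at 1–2 × 10^6/mL in 10% FBS DMEM, exposed to 50 μM compound or DMSO for 30 min at 37 °C. TMRE (~450 nM final) added for 30 min in the dark at 37 °C. Cells washed with 0.2% BSA/PBS; membrane polarization read by flow cytometry on 1–2 × 10^6 cells per sample.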

[4] = molecular target: T2, Chitinase (Onchocerca volvulus) (UniProt Q25615); assay: Inhibition of Onchocerca volvulus L3 larvae chitinase using 20 uM 4-methylumbelliferyl-N,N',N''-beta-chitotrioside as substrate at 10 uM after 10 mins by microplate reader analysis
T2 sequence (whole entry): T1 sequence (Q25615 whole entry)

Chitinase [5] = molecular target: T1, Chitinase; assay: Competitive inhibition of Onchocerca volvulus L3 larvae chitinase using 20 uM 4-methylumbelliferyl-N,N',N''-beta-chitotrioside as substrate after 10 mins by microplate reader analysis
Brugia malayi = assay: Inhibition of Brugia malayi chitinase using 20 uM 4-methylumbelliferyl-N,N',N''-beta-chitotrioside as substrate at 10 uM after 10 mins by microplate reader analysis
Entamoeba histolytica = assay: Inhibition of Entamoeba histolytica chitinase using 20 uM 4-methylumbelliferyl-N,N',N''-beta-chitotrioside as substrate at 10 uM after 10 mins by microplate reader analysis
Caenorhabditis elegans [6] = assay: Drug accumulation in Caenorhabditis elegans at 10 uM after 6 hrs by LC-MS analysis; format: ADME, organism-based; details: in vivo
Method in brief: (§1)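 Synchronized worms grown to late L4 on E. coli OP50 at 25 °C for 40 h, washed and suspended in M9 (~5–10 worms/μL). Compound added at 10 μM (~2 nmol/mg worm) for 6 or 12 h at rt. Worms washed with 0.1% SDS, then water, and lyophilized. Extracted in cold MeOH/MeCN (1:1) with internal standard and quantified by LC-TOF MS against calibration in blank worms. Mean ± sd, n = 3, nmol/mg worm.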

Caenorhabditis elegans [7] = assay: Drug accumulation in Caenorhabditis elegans at 10 uM after 12 hrs by LC-MS analysis; format: ADME, organism-based; details: in vivo; method in brief: as §1
Onchocerca volvulus [8] = assay: Antiparasitic activity against Onchocerca volvulus assessed as inhibition of L3 to L4 larval molting at 10 uM for 24 hrs measured until 6 days by using inverted microscopic analysis in presence of PBMC; format: functional, organism-based
Method in brief: (§2)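 O. volvulus L3 larvae pre-incubated with compound for 24 h, then complete medium (20% heat-inactivated FCS) and normal PBMCs added; molting assessed on day 6. Combination lines use a 1:1 mix with CCCP, each at the stated concentration. Percent molting taken over 10 wells, on average 5–10 larvae per well.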

Onchocerca volvulus [9] = assay: Antiparasitic activity against Onchocerca volvulus assessed as inhibition of L3 to L4 larval molting at 1 uM for 24 hrs measured until 6 days by using inverted microscopic analysis in presence of PBMC; format: functional; method in brief: as §2
HEK-293T [10] = assay: Cytotoxicity against human HEK293T/17 cells assessed as cell viability at 1 to 10 uM for 24 hrs by MTS assay; format: cell-based
Method in brief: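 HEK 293T/17 cells (2 × 10^4) plated and held 24 h at 37 °C, then treated at 1 and 10 μM final. MTS viability read at 0.5 and 24 h post-incubation.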

Caenorhabditis elegans [11] = assay: Drug metabolism in Caenorhabditis elegans assessed as 3-iodo closantel formation after 12 hrs by LC/MS analysis; format: ADME, organism-based; details: in vivo
Caenorhabditis elegans [12] = assay: Drug metabolism in Caenorhabditis elegans assessed as 5-iodo closantel formation after 12 hrs by LC/MS analysis; format: ADME, organism-based; details: in vivo
Caenorhabditis elegans [13] = assay: Drug metabolism in Caenorhabditis elegans assessed as sulfated metabolite formation after 12 hrs by LC/MS analysis; format: ADME, organism-based; details: in vivo
Caenorhabditis elegans [14] = assay: Drug metabolism in Caenorhabditis elegans assessed as glycosylated metabolite formation after 12 hrs by LC/MS analysis; format: ADME, organism-based; details: in vivo
Caenorhabditis elegans [15] = assay: Drug metabolism in Caenorhabditis elegans assessed as glucordinated metabolite formation after 12 hrs by LC/MS analysis; format: ADME, organism-based; details: in vivo
Caenorhabditis elegans [16] = assay: Toxicity in Caenorhabditis elegans; format: organism-based; details: in vivo
Plasmodium falciparum = assay: Inhibition of Plasmodium falciparum chitinase using 20 uM 4-methylumbelliferyl-N,N',N''-beta-chitotrioside as substrate at 10 uM after 10 mins by microplate reader analysis
Onchocerca volvulus [17] = assay: Antiparasitic activity against Onchocerca volvulus assessed as inhibition of L3 to L4 larval molting at 100 uM for 24 hrs measured until 6 days by using inverted microscopic analysis in presence of PBMC; format: functional, organism-based; method in brief: as §2
Onchocerca volvulus [18] = assay: Antiparasitic activity against Onchocerca volvulus assessed as inhibition of L3 to L4 larval molting at 0.5 uM for 24 hrs measured until 6 days by using inverted microscopic analysis in presence of PBMC and 0.5 uM protonophore CCCP; format: functional, organism-based; method in brief: as §2
Onchocerca volvulus [19] = assay: Antiparasitic activity against Onchocerca volvulus assessed as inhibition of L3 to L4 larval molting at 1 uM for 24 hrs measured until 6 days by using inverted microscopic analysis in presence of PBMC and 1 uM protonophore CCCP; format: functional, organism-based; method in brief: as §2
Onchocerca volvulus [20] = assay: Antiparasitic activity against Onchocerca volvulus assessed as inhibition of L3 to L4 larval molting at 2.5 uM for 24 hrs measured until 6 days by using inverted microscopic analysis in presence of PBMC and 2.5 uM protonophore CCCP; format: functional, organism-based; method in brief: as §2

Row | Compound | IC50 (Chitinase [1]) | Activity (HEK-293T [2]) | Activity (HEK-293T [3]) | Drug uptake (Caenorhabditis elegans [6]) | inhibition (Onchocerca volvulus [8]) | also measured
1 | O=C(Nc1ccc(Oc2ccccc2)cc1)c1cc(I)cc(I)c1 | 1060 nM | inactive | inactive |  |  | 
2 | O=C(Nc1ccc(Oc2ccc(Cl)cc2)c(Cl)c1)c1cc(I)cc(I)c1O [RAFOXANIDE] | 340 nM | Active | Active | 1.55 nmol/mg | Active | inhibition [4]: Active; Ki (Chitinase [5]): 130 nM; inhibition (Brugia malayi): inactive; inhibition (Entamoeba histolytica): inactive; Drug uptake (Caenorhabditis elegans [7]): 1.73 nmol/mg; inhibition at 1 µM (Onchocerca volvulus [9]): 84%; Activity (HEK-293T [10]): Non-toxic
3 | COc1c(I)cc(I)cc1C(=O)Nc1ccc(Oc2ccccc2)cc1 | 1280 nM | inactive | inactive |  |  | 
4 | Cc1ccc(Oc2ccc(NC(=O)c3cc(I)cc(I)c3O)cc2)cc1 | 1110 nM |  |  |  |  | 
5 | COc1c(I)cc(I)cc1C(=O)O |  |  |  |  | inactive | 
6 | Cc1cc(C(C#N)c2ccc(Cl)cc2)c(Cl)cc1NC(=O)c1cc(I)cc(I)c1O (stereo not given) [CLOSANTEL] |  | Active | Active | Active |  | Drug metabolism (Caenorhabditis elegans [11]): metabolite_detected; Drug metabolism (Caenorhabditis elegans [12]): metabolite_detected; Drug metabolism (Caenorhabditis elegans [13]): metabolite_notdetected; Drug metabolism (Caenorhabditis elegans [14]): metabolite_notdetected; Drug metabolism (Caenorhabditis elegans [15]): metabolite_notdetected; Activity (Caenorhabditis elegans [16]): Non-toxic
7 | O=C(Nc1ccc(Oc2ccccc2)cc1)c1cc(I)cc(I)c1O | 1980 nM | Active | Active |  |  | 
8 | O=C(Nc1ccc(Oc2cccc(Cl)c2)cc1)c1cc(I)cc(I)c1O | 1740 nM |  |  |  |  | 
9 | O=C(Nc1ccc(Oc2ccccc2Cl)cc1)c1cc(I)cc(I)c1O | 1200 nM |  |  |  |  | 
10 | Cc1ccc(-c2ccc(NC(=O)c3cc(I)cc(I)c3O)cc2)cc1 | 990 nM |  |  |  |  | 
11 | CN(C(=O)c1cc(I)cc(I)c1O)c1ccc(Oc2ccccc2)cc1 | 1810 nM |  |  |  |  | 
12 | O=C(Nc1ccc(Oc2ccc(Cl)cc2)cc1)c1cc(I)cc(I)c1O | 700 nM | Active | Active | Active | Active | inhibition [4]: Active; inhibition (Brugia malayi): inactive; inhibition (Entamoeba histolytica): inactive; inhibition at 1 µM (Onchocerca volvulus [9]): 84%; Activity (HEK-293T [10]): Non-toxic
13 | O=C(Nc1ccc(Oc2ccc(Cl)cc2)cc1)c1cc(I)cc(I)c1 | 870 nM | inactive | inactive | Active |  | 
14 | O=C(Nc1ccc(-c2ccccc2)cc1)c1cc(I)cc(I)c1O | 470 nM |  |  | Active |  | inhibition [4]: Active; inhibition (Brugia malayi): inactive; inhibition (Entamoeba histolytica): inactive; inhibition (Plasmodium falciparum): inactive
15 | COc1c(I)cc(I)cc1C(=O)Nc1ccc(Oc2ccc(Cl)cc2)cc1 | 600 nM | inactive | inactive | Active | Active | inhibition [4]: Active; inhibition (Brugia malayi): inactive; inhibition (Entamoeba histolytica): inactive; inhibition (Onchocerca volvulus [9]): inactive; inhibition (Onchocerca volvulus [17]): Active; inhibition (Onchocerca volvulus [18]): inactive; inhibition (Onchocerca volvulus [19]): inactive; inhibition (Onchocerca volvulus [20]): Active; inhibition (Plasmodium falciparum): inactive
16 | O=C(Nc1ccc2ccccc2c1)c1cc(I)cc(I)c1O | 940 nM | Active | Active | Active | Active | Drug uptake (Caenorhabditis elegans [7]): 1.13 nmol/mg; inhibition at 1 µM (Onchocerca volvulus [9]): 84%; Activity (HEK-293T [10]): Non-toxic
17 | O=C(Nc1ccc(-c2ccc(Cl)cc2)cc1)c1cc(I)cc(I)c1O | 370 nM |  |  | Active |  | inhibition [4]: Active; inhibition (Brugia malayi): inactive; inhibition (Entamoeba histolytica): inactive; inhibition (Plasmodium falciparum): inactive
18 | COc1c(I)cc(I)cc1C(=O)N(C)c1ccc(Oc2ccccc2)cc1 | 3710 nM | inactive | inactive |  |  | 
19 | O=C(Nc1ccc(Oc2ccc(F)cc2)cc1)c1cc(I)cc(I)c1O | 1570 nM |  |  |  |  | 
20 | N#CC(C#N)=NNc1cccc(Cl)c1 [CARBONYL CYANIDE M-CHLOROPHENYLHYDRAZONE] |  |  |  | Active | Active | 
21 | COc1c(I)cc(I)cc1C(=O)Nc1ccc2ccccc2c1 | 890 nM | inactive | inactive | Active | Active | Drug uptake (Caenorhabditis elegans [7]): 1.28 nmol/mg; inhibition (Onchocerca volvulus [9]): inactive
22 | O=C(Nc1ccc2ccccc2c1)c1cc(I)cc(I)c1 | 1290 nM | inactive | inactive |  |  | 
